Results reported in ChEMBL document CHEMBL1131456, “Synthesis, pharmacological characterization, and quantitative structure-activity relationship analyses of 3,7,9,9-tetraalkylbispidines: derivatives with specific bradycardic activity” (J Med Chem, 1998).
Each block holds one molecule with its values, some of them ahead of it.

Columns and labels:
[1] = species: Cavia porcellus; experiment: Score point for the selectivity versus additional effect FRP.; format: functional
[2] = species: Rattus norvegicus; experiment: Selectivity quotient (R&T125/HR75)
[3] = species: Rattus norvegicus; experiment: Score value indicates selectivity against the undesired effect on diastolic blood pressure; format: functional, Artery
[4] = Partition coefficient (logP); format: physicochemical; details: octanol/water; read-out: logP
In short: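 Lipophilicity was measured by reversed-phase HPLC. Mobile phase was methanol/0.005 M phosphate buffer pH 4 (60/40) with 0.1% SDS and 0.1 M NaClO4, at 23.0 ± 0.5 °C, with UV detection at 205 nm.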

[5] = species: Cavia porcellus; experiment: In vitro activity in guinea pig atria as the functional refractory period (FRP), which is the shortest interval between a double stimulus causing a double contraction.
In short: (§1)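 Isolated guinea pig atria in oxygenated buffer at 35 °C. Right atria beat spontaneously; left atria were paced at 2 Hz with 1 ms rectangular pulses and isometric contractions were recorded. Cumulative concentration–response curves were run with up to five concentrations. EC75/EC125 is the concentration giving a 25% decrease/increase from the predrug value, reported as the geometric mean of individual ECs.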

[6] = species: Rattus norvegicus; experiment: Score point for the selectivity versus additional effect R&T interval.; format: functional
[7] = species: Cavia porcellus; experiment: In vitro activity in guinea pig atria was measured as rate of spontaneously beating right atrium (SR) which reflects the activity of the sinus node; format: functional; details: Cardiac atrium; in short: as §1
[8] = test system: Rattus norvegicus; experiment: In vivo activity in anesthetized rat was measured as heart rate which provides information on in vivo bradycardic activity; format: functional
In short: (§2)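 Male Wistar rats (280–360 g) under urethane (1.25 g/kg ip), intubated and breathing spontaneously. Femoral arterial pressure was recorded with needle-electrode ECG, analysed every 30 s. Compound was given by continuous femoral-vein infusion at 0.1 mL/min, with concentration raised tenfold every 10 min (3 doses). ED75/ED125 is the dose giving a 25% decrease/increase from the predrug value, reported as the geometric mean of individual EDs.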

[9] = species: Rattus norvegicus; experiment: Selectivity quotient (DAP125/HR75)
[10] = test system: Rattus norvegicus; experiment: In vivo activity in anesthetized rat was measured as the diastolic arterial pressure which provides information on the peripheral resistance of the cardiovascular system and selectivity regarding bradycardia; format: functional, Artery; in short: as §2
[11] = species: Cavia porcellus; experiment: Selectivity quotient (FRP125/SR75); format: functional
In short: (§3)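 Atrial selectivity quotients were calculated from the guinea pig atrial EC values as F75/SR75 and FRP125/SR75.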

[12] = species: Rattus norvegicus; experiment: Score value indicates desire effect on heart rate; format: functional
[13] = species: Cavia porcellus; experiment: Sum of the scores of decrease of the sinus rate and selectivity versus the decrease in force of contraction; format: functional
[14] = species: Cavia porcellus; experiment: Score value indicates selectivity versus the decrease in force of contraction; format: functional
[15] = species: Rattus norvegicus; experiment: Total score (SS)
[16] = test system: Rattus norvegicus; experiment: In vivo activity in anesthetized rat was measured as the R alpha T-interval of the rat ECG which reflects the time from ventricular excitation to recovery; format: functional, Cardiac ventricle; in short: as §2
[17] = species: Cavia porcellus; experiment: Score value indicates decrease of the sinus rate; format: functional
[18] = species: Cavia porcellus; experiment: In vitro activity in guinea pig atria was measured as the peak force of contraction (F) of a stimulated left atrium; format: functional; details: Cardiac atrium; in short: as §1
[19] = species: Cavia porcellus; experiment: Selectivity quotient (F75/SR75); format: functional; in short: as §3

logP [4]: 7.43
Structure (SMILES): C1CCC(CN2CC3CN(CC4CCCCC4)CC(C2)C32CCCCC2)CC1
Score [1]: 6
Selectivity quotient [2]: 0.6
Score [3]: -2
EC125 [5]: 0.62 µM
Score [6]: 3
EC75 [7]: 7.57 µM
ED75 [8]: 20 µM/kg
Selectivity quotient [9]: >3
ED125 [10]: >61 µM/kg
Selectivity quotient [11]: 0.08
Score [12]: 3
Score [13]: -3
Score [14]: -6
total score (SS) [15]: 1
ED125 [16]: 12 µM/kg
Score [17]: 3
EC75 [18]: 2.65 µM
Selectivity quotient [19]: 0.35

logP [4]: 5.47
Structure (SMILES): CCCCCCN1CC2CN(CCCCCC)CC(C1)C21CCCC1
Score [1]: 3
Selectivity quotient [2]: 0.4
Score [3]: -4
EC125 [5]: 0.44 µM
Score [6]: 4
ED75 [8]: 14 µM/kg
Selectivity quotient [9]: 0.2
ED125 [10]: 2.8 µM/kg
Selectivity quotient [11]: 0.51
Score [12]: 3
Score [13]: 3
Score [14]: -3
total score (SS) [15]: -1
ED125 [16]: 5.6 µM/kg
Score [17]: 6
EC75 [18]: 3.07 µM
Selectivity quotient [19]: 3.53

logP [4]: 4.51
Structure (SMILES): CCCC1(CCC)C2CN(C(C)C)CC1CN(C(C)C)C2
Score [1]: 4
Selectivity quotient [2]: 0.28
Score [3]: -3
EC125 [5]: 0.8 µM
Score [6]: 4
EC75 [7]: 2.18 µM
ED75 [8]: 6.4 µM/kg
Selectivity quotient [9]: 1.72
ED125 [10]: 11 µM/kg
Selectivity quotient [11]: 0.37
Score [12]: 5
Score [13]: 4
Score [14]: -1
total score (SS) [15]: 2
ED125 [16]: 1.8 µM/kg
Score [17]: 5
EC75 [18]: 39.6 µM
Selectivity quotient [19]: 18.2

logP [4]: 3.53
Structure (SMILES): CCCC1(C)C2CN(C(C)C)CC1CN(C(C)C)C2 (stereo not given)
Score [1]: 3
Selectivity quotient [2]: 0.12
Score [3]: -1
EC125 [5]: 2.63 µM
Score [6]: 5
EC75 [7]: 1.99 µM
ED75 [8]: 4.5 µM/kg
Selectivity quotient [9]: >8
ED125 [10]: >36 µM/kg
Selectivity quotient [11]: 1.32
Score [12]: 6
Score [13]: 5
Score [14]: 0
total score (SS) [15]: 5
ED125 [16]: 0.53 µM/kg
Score [17]: 5
EC75 [18]: 211 µM
Selectivity quotient [19]: 106

logP [4]: 4.49
Structure (SMILES): C=CCCN1CC2CN(CCC=C)CC(C1)C21CCCCC1
Score [1]: 2
Selectivity quotient [2]: 0.12
Score [3]: -4
EC125 [5]: 1.14 µM
Score [6]: 5
EC75 [7]: 0.4 µM
ED75 [8]: 4.9 µM/kg
Selectivity quotient [9]: 0.31
ED125 [10]: 1.5 µM/kg
Selectivity quotient [11]: 2.85
Score [12]: 6
Score [13]: 6
Score [14]: 0
total score (SS) [15]: 2
ED125 [16]: 0.58 µM/kg
Score [17]: 6
EC75 [18]: 75.1 µM
Selectivity quotient [19]: 167

logP [4]: 4.29
Structure (SMILES): CC(C)CN1CC2CN(C(C)C)CC(C1)C21CCCCC1
Score [1]: 3
Selectivity quotient [2]: 0.13
Score [3]: -1
EC125 [5]: 1.54 µM
Score [6]: 5
EC75 [7]: 1 µM
ED75 [8]: 5.7 µM/kg
Selectivity quotient [9]: >7
ED125 [10]: >41 µM/kg
Selectivity quotient [11]: 1.54
Score [12]: 5
Score [13]: 5
Score [14]: 0
total score (SS) [15]: 4
ED125 [16]: 0.73 µM/kg
Score [17]: 5
EC75 [18]: 35.5 µM
Selectivity quotient [19]: 35.5

Structure (SMILES): CN1CC2CN(C)CC(C1)C2(C)C
Score [1]: 3
logP [4]: 1.61
EC125 [5]: 122 µM
Selectivity quotient [11]: 1
Score [13]: -5
Score [14]: -5
Score [17]: 0
Selectivity quotient [19]: 1

logP [4]: 4.37
Structure (SMILES): CCCCN1CC2CN(CCCC)CC(C1)C2(C)CC (stereo not given)
Score [1]: 5
Selectivity quotient [2]: 0.13
Score [3]: -5
EC125 [5]: 0.54 µM
Score [6]: 5
EC75 [7]: 3.21 µM
ED75 [8]: 4.6 µM/kg
Selectivity quotient [9]: 0.12
ED125 [10]: 0.57 µM/kg
Selectivity quotient [11]: 0.17
Score [12]: 6
Score [13]: -2
Score [14]: -6
total score (SS) [15]: 1
ED125 [16]: 0.61 µM/kg
Score [17]: 4
EC75 [18]: 1.52 µM
Selectivity quotient [19]: 0.47
